Sampled rows, rich in hits. Any-hit rate of the full collection: about 12%.
Autophagy HCS: autophagy modulation, high-content screen | 190,000 tested, 0.98% active | calls only at 10 µM (by protocol) | MEF GFP-LC3 puncta imaging; test concentration mostly 10 µM;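 active = percentage of spot-positive cells more than 3 SD above its plate mean, without a fluorescence outlier flag or 80% toxicity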;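 also: spot-positive cell cutoff set from DMSO-treated cells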
MT stabilizer: stabilizes microtubules in HeLa cells | % tubulin-high responders, % at 10 µM | 200,000 tested, 0.83% active | AID 2205 | HeLa tubulin immunostaining HCS, 24 h; share of cells brighter than vehicle mean+2SD;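 active = plate Z-score above 3 for both tubulin-high and condensed-nucleus cell shares, with cell loss under 80%, at 10 µM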;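 also: anti alpha tubulin signal scored within the nucleus-defined area of each cell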
Dynein transport: blocks dynein driven cargo transport along microtubules | z-score, hits read low | 3617.4 mouse cells, GR-EGFP nuclear translocation imaging; test concentration mostly 20 µM; stimulated with dexamethasone, 1 µM; hits give low values | AID 1381 | 220,000 tested, 0.47% active;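 active = plate z-score of nuclear minus cytoplasmic receptor signal below a set negative limit, without overly bright fluorescence or cell loss, cut at about -3.5 in these data, passing the limit was not always enough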;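 also: z-score of nuclear minus cytoplasmic ring GR-EGFP intensity difference per well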
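Buffer or medium: tet-free, stripped-serum medium; Also added: dexamethasone, 1.0 µM final; Technique: high-content fluorescence imaging after fixation; Times: 48 h induction, 1 h compound, 30 min dex at 37 °C; Read-out: per-cell GR-EGFP intensity, nucleus versus surrounding cytoplasmic ring, well-averaged.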
b-catenin transl: beta-catenin nuclear translocation modulation. 190,000 tested, 0.3% active. nuclear translocation activity, % at 5 µM. HeLa beta-catenin nuclear translocation, immunofluorescence imaging;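 active = nuclear translocation activity above 50% at 5 µM, with a well cell count of 50 or more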;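 also: per-cell ratio of nuclear to cytoplasmic median beta-catenin stain intensity; plate controls were DMSO negative control for no effect and GSK-3 inhibitor IX positive control for full effect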
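Test system: HeLa cells, endogenous beta-catenin; Compound: single 5 µM dose plus 0.02–20 µM confirmation series; Times: compound exposure 24 h at 37°C; Signal: fluorescence imaging of beta-catenin antibody stain plus DAPI; Read-out: % activation, nuclear-to-cytoplasmic median beta-catenin signal ratio per cell.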
CHOP inhibitor: blocks CHOP induction under ER stress. 220,000 tested, 3.8% active. inhibition, % at 10 µM. CHO-K1 CHOP-promoter luciferase, tunicamycin-induced, 15-18 h. AID 2732;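 active = compounds that reduced the stress-induced luciferase reporter signal by more than about 70% of percent inhibition, limit read from the data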;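 also: 0% = tunicamycin plus vehicle and 100% = wells without tunicamycin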
Lmaj promast: inhibitors of Leishmania major promastigote growth; Leishmania major promastigotes, resazurin fluorescence viability; inhibition, % at 10 µM; 200,000 tested, 9% active; AID 1063; in the data active = inhibition above about 50%;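 also: promastigotes grown with compound for 44 hours at 28 °C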
* marks the source's active call; other numbers are inactive results.

What do the screens show for `O=[N+]([O-])c1ccc(Sc2cccc3cccnc23)cc1`?
Autophagy HCS: inactive; MT stabilizer: 2; Dynein transport: 0.63; CHOP inhibitor: 20; Lmaj promast: 10

Results for N#Cc1cc(-c2ccccc2)nc(N2CCNCC2)n1 ?
Dynein transport: -1.1; b-catenin transl: 3; CHOP inhibitor: 8

Results for CCN(CC)CCCNC(=O)c1sc2nc(-c3ccc(F)cc3)cn2c1C ?
Autophagy HCS: active; MT stabilizer: 3; Dynein transport: 0.77; CHOP inhibitor: -17; Lmaj promast: 48

Results for CC(C)OC(=O)c1ccc(N)cc1 ?
Autophagy HCS: inactive; MT stabilizer: 2; Dynein transport: -0.21; b-catenin transl: -2; CHOP inhibitor: -1; Lmaj promast: -5

Results for COc1ccc(-c2nc(NC(=O)c3n[nH]c(=O)c4ccccc34)sc2C)cc1 ?
Autophagy HCS: inactive; MT stabilizer: 3; Dynein transport: -0.068; CHOP inhibitor: 100*; Lmaj promast: 63*

What do the screens show for `COc1cc(/C=N/Nc2nc(Nc3ccc(C)cc3)nc(-n3nc(C)cc3C)n2)cc(OC)c1OC`?
Autophagy HCS: inactive; MT stabilizer: 4; Dynein transport: 0.22; b-catenin transl: -3; CHOP inhibitor: 22; Lmaj promast: 100*

How did N#C/C(=C\c1c[nH]c2ccccc12)C(N)=O do in these assays?
Dynein transport: 3.3; b-catenin transl: -1; CHOP inhibitor: -11

How did CCc1ccc(Cn2nnc(C(=O)Nc3cccc(C)c3)c2N)cc1 do in these assays?
Autophagy HCS: inactive; MT stabilizer: 2; Dynein transport: -0.84; CHOP inhibitor: 71*; Lmaj promast: 1

How did N#Cc1cn(CC(=O)NCCc2c[nH]c3ccccc23)c2ccccc12 do in these assays?
Autophagy HCS: inactive; MT stabilizer: 2; Dynein transport: -0.16; b-catenin transl: -1; CHOP inhibitor: 25; Lmaj promast: 88*

What do the screens show for `Cc1ccccc1OCCC(=O)Nc1ccc(F)c(Cl)c1`?
Autophagy HCS: inactive; MT stabilizer: 2; Dynein transport: 0.86; b-catenin transl: 0; CHOP inhibitor: 69; Lmaj promast: 68*

How did N#Cc1nc(-c2cccc3ccccc23)oc1NCCN1CCCCC1 do in these assays?
Autophagy HCS: inactive; MT stabilizer: 2; Dynein transport: -0.37; b-catenin transl: 3; CHOP inhibitor: 26; Lmaj promast: 100*

What do the screens show for `Cc1[nH]n(-c2ccc(Br)cc2)c(=O)c1C=Nc1ccc(S(=O)(=O)Nc2nccs2)cc1`?
Autophagy HCS: inactive; MT stabilizer: 2; Dynein transport: 1.3; b-catenin transl: -1; CHOP inhibitor: 91*; Lmaj promast: -1

How did COc1ccc(/C=C/c2nc(N)nc(-c3ccccc3O)n2)cc1OC do in these assays?
Autophagy HCS: inactive; MT stabilizer: 2; Dynein transport: 0.092; b-catenin transl: -2; CHOP inhibitor: 79*; Lmaj promast: 93*

What do the screens show for `Cc1cc2nc(Sc3c([N+](=O)[O-])nc(C)n3Cc3ccccc3)[nH]c2cc1C`?
Autophagy HCS: inactive; MT stabilizer: 9; Dynein transport: -3.4; b-catenin transl: 4; CHOP inhibitor: -97; Lmaj promast: 93*

What do the screens show for `COc1cc(C(=O)O)c2ccccc2n1`?
Autophagy HCS: inactive; MT stabilizer: 1; Dynein transport: -0.54; b-catenin transl: 1; CHOP inhibitor: 14; Lmaj promast: -7

Results for COc1ccc(/C=N/NC(=O)c2cccnc2)cc1Cn1nc([N+](=O)[O-])c(Br)c1C ?
Autophagy HCS: active; MT stabilizer: 27*; Dynein transport: -0.48; b-catenin transl: -5; CHOP inhibitor: -12; Lmaj promast: 5

How did CCn1cc(C(=O)NC2CCC(C)CC2)c(=O)c2cc(S(=O)(=O)N3CCCCC3)ccc21 (stereo not given) do in these assays?
Autophagy HCS: inactive; MT stabilizer: 2; Dynein transport: -0.94; CHOP inhibitor: 63; Lmaj promast: 76*

What do the screens show for `COc1ccc(N(CC(O)Cn2c(C)nc3ccccc32)S(=O)(=O)c2ccc(C)cc2)cc1` (stereo not given)?
Autophagy HCS: inactive; MT stabilizer: 2; Dynein transport: -0.45; b-catenin transl: -1; CHOP inhibitor: -6; Lmaj promast: -7

What do the screens show for `CCOc1ccc(CCN2C(=O)C(=O)N([C@H](CCCN(C)Cc3ccccc3)CNCc3ccccc3)C[C@@H]2C(C)C)cc1`?
Dynein transport: 3.7; b-catenin transl: -1; CHOP inhibitor: 3

Results for O=C(CCSCc1ccccc1Cl)N1CCN(c2cccc(Cl)c2)CC1 ?
Autophagy HCS: inactive; MT stabilizer: 3; Dynein transport: 1.1; CHOP inhibitor: -7; Lmaj promast: 69*

What do the screens show for `COC(=O)c1ccc2nc(-c3ccc4c(c3)OCO4)cn2c1`?
Autophagy HCS: inactive; MT stabilizer: 3; Dynein transport: -0.34; b-catenin transl: 1; CHOP inhibitor: 26; Lmaj promast: 2

Results for O=C(O)/C=C/C(=O)NC1CC1 ?
Autophagy HCS: inactive; MT stabilizer: 4; Dynein transport: -0.66; b-catenin transl: -2; CHOP inhibitor: -16; Lmaj promast: -2

What do the screens show for `CS(=O)(=O)NCCCNc1ccc(Cl)cc1[N+](=O)[O-]`?
Autophagy HCS: inactive; MT stabilizer: 1; Dynein transport: 0.94; CHOP inhibitor: 2; Lmaj promast: 10

Results for CCOC(=O)c1ccc(COC(=O)c2ccc3c(c2)-c2ccccc2C3=O)cc1 ?
Autophagy HCS: inactive; MT stabilizer: 2; Dynein transport: 0.5; b-catenin transl: 0; CHOP inhibitor: 11; Lmaj promast: -5

How did O=C(c1cc2c(F)cccc2s1)N1CCCC1 do in these assays?
Autophagy HCS: inactive; MT stabilizer: 4; Dynein transport: -0.34; b-catenin transl: 2; CHOP inhibitor: 3; Lmaj promast: 10

How did COc1ccccc1C(C)NC(=O)CCOc1cccc(C)c1 (stereo not given) do in these assays?
Autophagy HCS: inactive; MT stabilizer: 2; Dynein transport: 0.36; b-catenin transl: -1; CHOP inhibitor: 0; Lmaj promast: 0

Results for CC(C)(C)Nc1nc(N2CCCC2)nc(N2CCCC2)n1 ?
Autophagy HCS: inactive; MT stabilizer: 2; Dynein transport: -0.75; b-catenin transl: -1; CHOP inhibitor: 77*; Lmaj promast: 98*

Results for CC(=NCC1CCNCC1)C1=C(O)CC(C)(C)CC1=O ?
Autophagy HCS: inactive; MT stabilizer: 5; Dynein transport: 0.2; b-catenin transl: 1; CHOP inhibitor: 78*; Lmaj promast: 0

What do the screens show for `O=S(=O)(NCCc1ccccc1)c1ccc(S(=O)(=O)N2CCCCC2)cc1`?
Autophagy HCS: inactive; MT stabilizer: 5; Dynein transport: -0.052; b-catenin transl: -1; CHOP inhibitor: 20; Lmaj promast: -7

Assay outcomes as filed in PubChem BioAssay.
